NPY Y2 blocker – NPY-Y2 receptor antagonists, primary screen, cell-based. Neuropeptide Y receptor type 2 (Homo sapiens), P49146. NPY-Y2 expressing cells, antagonist mode. inhibition, % at 2.7 µM. hit rate 0.99% among 140,000. AID 793, 2007;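 further: 0% = vehicle with agonist challenge and 100% = reference antagonist with challenge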
Target sequence (P49146 whole entry, looked up): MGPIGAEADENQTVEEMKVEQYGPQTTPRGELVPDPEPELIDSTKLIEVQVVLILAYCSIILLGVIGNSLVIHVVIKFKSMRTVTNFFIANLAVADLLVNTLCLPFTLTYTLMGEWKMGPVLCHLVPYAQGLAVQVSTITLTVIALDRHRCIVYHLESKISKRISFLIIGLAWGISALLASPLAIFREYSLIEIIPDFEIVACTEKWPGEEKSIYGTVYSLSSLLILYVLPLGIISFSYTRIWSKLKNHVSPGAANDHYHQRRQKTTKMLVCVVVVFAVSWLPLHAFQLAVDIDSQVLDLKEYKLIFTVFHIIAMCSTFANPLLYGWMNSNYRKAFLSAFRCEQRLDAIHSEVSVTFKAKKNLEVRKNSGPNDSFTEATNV
NPY1 pot ag – NPY-Y1 receptor potentiators or agonists, primary screen, cell-based; NPY-Y1 expressing cells, potentiator/agonist activation; activation, % at 3.6 µM; hit rate 0.37% among 220,000; in the data active means activation above about 33%, passing the limit was not always enough;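 further: cells stimulated with NPY at EC10 then isoproterenol at EC100; 0% = low agonist plus stimulus and 100% = saturating agonist plus stimulus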
NPY2 pot ag – NPY-Y2 potentiators or agonists, primary screen, cell-based. Neuropeptide Y receptor type 2 (Homo sapiens), P49146. cells expressing NPY-Y2, potentiator/agonist read-out. activation, % at 3.6 µM. hit rate 0.45% among 220,000; in the data active means activation above about 27%;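 further: cells stimulated with NPY near EC25 plus isoproterenol at EC100; 0% = vehicle plus submaximal agonist and 100% = vehicle plus saturating agonist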
NPY-Y1 antag – NPY-Y1 receptor antagonists, primary screen, cell-based; Neuropeptide Y receptor type 1 (Homo sapiens), P25929; HEK293-CNG Y1 cells, membrane potential fluorescence; NPY at EC95, then isoproterenol; inhibition, % at 3.6 µM; hit rate 1% among 200,000; AID 1040, 2008;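 active means inhibition above the campaign mean inhibition of all tested compounds plus 3 SD, cut at about 20% in these data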;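 further: 0% = DMSO wells given NPY plus isoproterenol and 100% = isoproterenol alone without NPY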
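Assay system: HEK293 Y1/CNG channel cell line; Doses: single compound dose of 3.6 µM, 0.4% DMSO; Timing: dye 3 h, compound 60 min room temperature, stimulation 45 min; Technique: Membrane-potential fluorescent dye readout; Measure: % inhibition of NPY effect.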
NPY-Y1 ant conf – NPY-Y1 receptor antagonists, retest of hits, confirmation, HEK293-CNG cells, membrane potential fluorescence, triplicate. cAMP; NPY challenge against isoproterenol-raised cAMP. AID 1254, 2008. inhibition, % at 3.6 µM. hit rate 21% among 1,200. shares compounds with NPY-Y1 antag; in the data active means inhibition above about 20%;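 further: 0% = vehicle with agonist plus stimulus and 100% = stimulus alone without agonist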
NPY2 antag ctr – NPY-Y2 receptor antagonists, selectivity check, confirmation, counter-screen for NPY-Y1 antagonist project, HEK293-CNG cells, membrane potential fluorescence, triplicate. antagonism; cells given NPY, then isoproterenol. AID 1255, 2008. hit rate 28% among 1,200. inhibition, % at 3.6 µM. shares compounds with NPY-Y1 antag;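 further: 0% = DMSO with agonist challenge and 100% = reference antagonist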
* marks the source's active call; other numbers are inactive results; / = no result shown. Hits are enriched below; roughly 1.8% of the tested compounds scored in any of these assays. Unless noted, no stated cut-off is given here; in the data, active means inhibition above about 17%; inactive means the rest.

SMILES	NPY Y2 blocker	NPY1 pot ag	NPY2 pot ag	NPY-Y1 antag	NPY-Y1 ant conf	NPY2 antag ctr
COc1cccc(C(=O)Nc2cc(-c3cn4cccnc4n3)ccc2C)c1	/	-2	-14	-7	/	/
Cc1c(C(c2cc3c(cc2Br)OCO3)c2c(C)n(C)n(-c3ccccc3)c2=O)c(=O)n(-c2ccccc2)n1C	6	13	-15	29*	3	8
CCNC(=O)NC(=O)C(C)Oc1ccc(Br)cc1Br (centres undefined)	/	21	-2	0	/	/
CCOc1ccc2nc(NC(=O)CS(=O)(=O)c3ccccc3)sc2c1	1	-24	-23	0	/	/
CC1CCN(c2c(NCc3ccc(C(=O)N4c5ccccc5CC4C)cc3)c(=O)c2=O)CC1 (centres undefined)	2	0	6	0	/	/
COc1ccc(-c2nc(-c3ccccn3)nc(N3CCN(C)CC3)c2C#N)cc1	/	-10	0	7	/	/
CCN(Cc1ccccc1)C(c1cccc(C#N)c1)c1nnnn1C(C)(C)C (centres undefined)	8	-14	-14	33*	3	5
CCOC(=O)c1[nH]c(C)c(C(=O)OCC(=O)NC(=O)NC(C)(C)C)c1C	0	-7	-8	21*	0	2
Cc1cc(N2CCN(c3cccc(C)c3C)CC2)nc(-c2ccccc2)n1	14	-23	-34	21*	22*	17*
COc1cc(CCC(=O)Nc2ccc(S(=O)(=O)NC3=NCCCCC3)cc2)cc(OC)c1OC	/	-4	14	4	/	/
COC(=O)COc1ccc(-n2cnnn2)cc1	/	1	5	-1	/	/
CCc1nnc(NC(=O)c2ccc(S(=O)(=O)N3CCCCCC3)cc2)s1	0	8	3	61*	-4	0
Cc1ccc(C(C)C)c(OCCCN(C)Cc2ccccc2)c1	12	-28	-11	32*	12	18*
COC(=O)C(C(=O)Nc1nc2ccccc2s1)C1CCCC1 (centres undefined)	/	6	0	6	/	/
CC(NC(=O)Cn1c(NCCO)nc2ccccc21)C1CC2CCC1C2 (centres undefined)	/	-39	-12	40*	25*	12
Cc1ccc(N(CN2C(=O)C3C4CCC(C4)C3C2=O)C(=O)c2ccco2)cc1 (centres undefined)	/	-11	10	/	/	/
Cc1cc(C(=O)NCc2ccc(F)cc2)n(-c2ccccc2)n1	/	13	14	/	/	/
Cc1cc2nc(SCCOC(=O)Nc3ccccc3)nc(C)c2cc1C	6	-32	-3	23*	4	14
COc1ccc(N2C(=O)C(CN3CCN(C)CC3)C2c2ccccc2)cc1 (centres undefined)	/	25	-3	1	/	/
CC1Cc2ccccc2N1C(=O)c1cc2sccc2n1Cc1ccc(F)cc1 (centres undefined)	11	-39	-12	20*	8	15
CN(C1CCCCC1)S(=O)(=O)Cc1ccccc1	-2	10	0	25*	4	2
CCOC(=O)N1CCN(CC(O)COc2ccccc2C(C)CC)CC1 (centres undefined)	2	-9	3	0	/	/
Cc1nn(S(=O)(=O)c2cccs2)c(C)c1Sc1ccc([N+](=O)[O-])cc1	5	-5	7	10	/	/
O=C(COC(=O)CCc1nc2ccccc2c(=O)[nH]1)Nc1ccc2c(c1)OCO2	/	-13	2	/	/	/
c1ccc(CN(Cc2ccccc2)c2nn[nH]n2)cc1	/	-16	-5	4	/	/
SMILES	NPY Y2 blocker	NPY1 pot ag	NPY2 pot ag	NPY-Y1 antag	NPY-Y1 ant conf	NPY2 antag ctr
O=C(C1CCCO1)N1CCN(C(=S)Nc2ccc(Cl)cc2)CC1 (centres undefined)	0	9	6	1	/	/
Cc1cc(Cl)cc(Cl)c1CNc1c([N+](=O)[O-])c(=O)oc2ccccc12	5	-7	7	-3	/	/
Cc1ccc(S(=O)(=O)c2c(C(=O)c3ccccc3)cnc3cc4c(cc23)OCCO4)cc1	2	-22	-4	-1	/	/
CC1CCCN(C(=O)CSc2nnc3n(C4CCCC4)c(=O)c4ccccc4n23)C1 (centres undefined)	0	53	19	-6	/	/
CSc1nnc2c3ccccc3n(Cc3ccccc3)c2n1	6	0	-13	10	/	/
CC(=O)Nc1c(C(=O)N2CCN(c3ccccn3)CC2)cnn1-c1ccc(C)cc1	4	-2	4	-2	/	/
O=C(CSc1nnc(Cc2ccccc2)n1Cc1ccco1)NC12CC3CC(CC(C3)C1)C2	10	4	1	23*	5	4
CCN(CC(O)COc1ccc(OCC(O)CN(CC)C2CCCCC2)cc1)C1CCCCC1 (centres undefined)	10	-53	-11	22*	6	32*
O=C(Nc1ccccc1)C1=C[C@H](c2csc3ccccc23)C[C@H](OCc2ccc(CO)cc2)O1	/	-3	-15	26*	9	8
N=c1n(CCN2CCOCC2)c2ccccc2n1CC(=O)c1ccc(Cl)c(Cl)c1	7	-5	-5	16	/	/
O=c1[nH]c(Nc2ccc3c(c2)OCCO3)nnc1Cc1ccccc1	/	7	9	-6	/	/
COc1cc(/C=N/NC(=O)c2cccs2)ccc1OCc1ccccc1	4	-47	-27	-1	/	/
CCOC(=O)C[N+](C)(C)CCOC1CC2CCC1(C)C2(C)C (centres undefined)	/	-28	-7	24*	10	6
Cc1cc(C)n(C(=O)C2CCCN2S(=O)(=O)c2ccc(Cl)cc2)n1 (centres undefined)	-1	13	-11	25*	-1	1
CCNc1cc(N2CCOCC2)nc(SC)n1	/	4	-9	-1	/	/
Cc1nc2c3ccccc3nc(SCC(=O)N3CC(C)CC(C)C3)n2n1 (centres undefined)	4	6	-2	2	/	/
COC(=O)c1cc(NC(=O)/C=C/c2ccccc2)ccc1O	/	19	-6	6	/	/
Cc1ccc(-n2cccn2)c(CN2CCCC(C(=O)c3sccc3C)C2)c1 (centres undefined)	/	-39	-68	72*	32*	38*
Cc1cc(C)c(CN2CCN(Cc3ccc(C)o3)C(CCO)C2)c(-n2cccn2)c1 (centres undefined)	/	-9	-19	29*	8	7
O=C(NCCCc1nc2ccccc2[nH]1)c1cccs1	/	-18	0	7	/	/
Cc1ccc(C(=O)c2c(NC(=O)c3ccccc3C)sc(C)c2C)cc1	3	-66	-31	23*	17	36*
COC(=O)c1c(C)[nH]c(C(=O)CSc2ccc(Cl)cc2)c1C	10	-35	-4	12	/	/
